Measured values as given in ChEMBL document CHEMBL4346658, “sp2-Iminosugar glycolipids as inhibitors of lipopolysaccharide-mediated human dendritic cell activation in vitro and of acute inflammation in mice in vivo” (Eur J Med Chem, 2019).
Active and inactive are the calls of the source. No cut-off for these calls is given here.

Legend:
[1] = test system: Dendritic cell; experiment: Antiinflammatory activity in human dendritic cells assessed as reduction in LPS-induced TNFalpha production at 100 uM pretreated with LPS for 30 mins followed by compound addition measured after 24 hrs by ELISA; assay type: functional, cell-based
Outline: (§1)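 Monocyte-derived DCs (10^5 per 200 µL) were stimulated with ultrapure E. coli K12 LPS (100 ng mL⁻¹). Compound was added 0.5, 2, 4 or 6 h after LPS. TNF-α in the supernatant was measured by ELISA 24 h after stimulation, as mean ± SD of more than 3 independent assays.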

[2] = test system: Dendritic cell; experiment: Antiinflammatory activity in human dendritic cells assessed as reduction in LPS-induced TNFalpha production at 100 uM cotreated with LPS measured after 24 hrs by ELISA; assay type: functional, cell-based
Outline: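 DCs came from human blood monocytes (Ficoll/Percoll) cultured 5 days with GM-CSF 50 ng ml⁻¹ and IL-4 10 ng ml⁻¹, in RPMI/10% FCS at 37 °C and 5% CO₂. Cells (10^5 per 200 µL) got E. coli K12 LPS (100 ng mL⁻¹) plus compound at the same time. After 24 h, supernatant TNF-α was measured by ELISA, with at least 3 donors and mean ± SEM.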

[3] = test system: Dendritic cell; experiment: Antiinflammatory activity in human dendritic cells assessed as CD14-TLR-4 co-localization at 100 uM incubated for 30 mins by DAPI staining based confocal microscopy; assay type: functional
Outline: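 Monocyte-derived DCs (10^5 per chamber) on poly-L-lysine-coated chamber slides were treated for 30 min, then washed, fixed and permeabilized. They were stained with goat anti-TLR-4 (5 µg mL⁻¹) plus AF488 anti-goat, and anti-CD14-APC, with DAPI nuclei. Confocal imaging gave the Pearson CD14/TLR-4 colocalization coefficient per field of 15–20 cells, from two independent assays.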

[4] = test system: Dendritic cell; experiment: Antiinflammatory activity in human dendritic cells assessed as reduction in LPS-induced TNFalpha production at 100 uM pretreated with LPS up to 6 hrs followed by compound addition measured after 24 hrs by ELISA; assay type: functional, cell-based; outline: as §1
[5] = test system: Dendritic cell; experiment: Antiinflammatory activity in human dendritic cells assessed as reduction in CD14 receptor cell surface expression at 100 uM incubated for 30 mins by flow cytometric analysis; assay type: functional, cell-based
Outline: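 Monocyte-derived DCs (10^5 in 200 µL complete medium) were exposed for 30 min at 37 °C without LPS. They were then washed, held on ice, stained with anti-CD14-PE, and surface CD14 was read by flow cytometry.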

[6] = test system: Dendritic cell; experiment: Antiinflammatory activity in human dendritic cells assessed as reduction in LPS-induced CD86 expression on cell surface at 100 uM pretreated with LPS upto 6 hrs followed by compound addition measured after 24 hrs by FACS analysis; assay type: functional, cell-based
[7] = test system: Dendritic cell; experiment: Antiinflammatory activity in human dendritic cells assessed as reduction in LPS-induced CD83 expression on cell surface at 100 uM pretreated with LPS upto 6 hrs followed by compound addition measured after 24 hrs by FACS analysis; assay type: functional, cell-based

With `CCCCCCCCCCCCC#CC#CCCCCCCCCC(=O)NC(COCCC(=O)NCCOCCOCCOCCO[C@H]1O[C@H](CO)[C@@H](O)[C@H](O)[C@@H]1O)(COCCC(=O)NCCOCCOCCOCCO[C@H]1O[C@H](CO)[C@@H](O)[C@H](O)[C@@H]1O)COCCC(=O)NCCOCCOCCOCCO[C@H]1O[C@H](CO)[C@@H](O)[C@H](O)[C@@H]1O` the inhibition [1] was “Active”, the inhibition [2] was “Active” and the Activity [3] was “Active”. The inhibition [4] was “inactive”, the inhibition [5] was “Active” and the inhibition [6] was “inactive”. For the same molecule, the inhibition [7] was “inactive”.
